Results on 4 molecules are retold here after ChEMBL document CHEMBL1128424, “New orally active serine protease inhibitors” (J Med Chem, 1995).

SMILES strings stand for the structures.

Data set [1] in a line: Concentration required to inhibit enzymatic cleavage of the chromogenic substrate (Suc-Ala-Ala-Ala-AMC) for pancreatic elastase in vitro. Details: species or system Homo sapiens.
Data set [2] has as its target Plasma kallikrein (Homo sapiens, UniProt P03952). Put plainly: Concentration required to inhibit enzymatic cleavage of the chromogenic substrate (H-D-Pro-Phe-Arg-pNA) for plasma kallikrein in vitro.
In data set [3] the target is Serine protease 1 (Homo sapiens, UniProt P07477). Description: Concentration required to inhibit enzymatic cleavage of the chromogenic substrate (Boc-Phe-Ser-Arg-AMC) for trypsin in vitro.
Data set [4] concerns the target Chymotrypsinogen A (Bos taurus, UniProt P00766). Description: Concentration required to inhibit enzymatic cleavage of the chromogenic substrate (Suc-Ala-Ala-Pro-Phe-pNA) for chymotrypsin in vitro.
The target in data set [5] is T1, Cathepsin G (Homo sapiens, UniProt P08311).
T1 sequence (P08311 whole entry): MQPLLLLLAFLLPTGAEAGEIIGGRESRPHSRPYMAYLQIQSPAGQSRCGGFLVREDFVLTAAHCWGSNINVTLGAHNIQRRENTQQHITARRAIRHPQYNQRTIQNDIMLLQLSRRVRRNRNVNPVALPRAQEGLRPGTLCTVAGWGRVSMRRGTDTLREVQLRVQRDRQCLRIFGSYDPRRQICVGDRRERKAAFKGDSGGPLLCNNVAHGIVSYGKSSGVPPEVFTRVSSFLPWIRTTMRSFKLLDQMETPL
Put plainly: Concentration required to inhibit enzymatic cleavage of the chromogenic substrate (MeO-Suc-Ala-Ala-Pro-Met-pNA) for cathepsin G in vitro.

The target in data set [6] is T2, Neutrophil elastase (Homo sapiens, UniProt P08246).
T2 sequence (P08246 whole entry): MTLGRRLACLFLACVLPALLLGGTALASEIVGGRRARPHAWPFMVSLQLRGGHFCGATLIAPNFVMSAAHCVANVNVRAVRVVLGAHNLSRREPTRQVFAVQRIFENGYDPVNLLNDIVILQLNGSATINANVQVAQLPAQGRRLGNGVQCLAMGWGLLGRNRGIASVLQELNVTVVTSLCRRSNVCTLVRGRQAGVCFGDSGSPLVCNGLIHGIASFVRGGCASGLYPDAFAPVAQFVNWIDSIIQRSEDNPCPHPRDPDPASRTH
Put plainly: Concentration required to inhibit enzymatic cleavage of the chromogenic substrate (MeO-Suc-Ala-Ala-Pro-Val-pNA) for sputum elastase in vitro.

For data set [7], the target named is Kallikrein-1 (Homo sapiens, UniProt P06870). Description: Concentration required to inhibit enzymatic cleavage of the chromogenic substrate (H-D-Val-Leu-Arg-pNA) for pancreatic kallikrein in vitro.
For data set [8], the target named is Plasminogen (Rattus norvegicus, UniProt Q01177). Description: Concentration required to inhibit enzymatic cleavage of the chromogenic substrate (H-D-Val-Leu-Lys-pNA) for plasmin in vitro.
For data set [9], the target named is Prothrombin (Homo sapiens, UniProt P00734). Description: Concentration required to inhibit enzymatic cleavage of the chromogenic substrate (H-D-Phe-Pip-Arg-pNA) thrombin in vitro.
Data set [10] is described as follows: Half-life in dog small intestine homogenate. Type of data set: ADME, organism-based, Canis lupus familiaris. The gist of the method:
(§1)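 Compound in MeOH (1 mg/mL stock) incubated with rat or dog plasma, liver homogenate or small intestine homogenate at 37 °C for 120 min; aliquots taken at regular intervals into acetonitrile with 1% methanesulfonic acid at 5 °C, centrifuged 10 000 rpm 1 min, analyzed by HPLC to give hydrolysis half-life (min) and products.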

Data set [11] is described as follows: Half-life in rat small intestine homogenate. Type of data set: ADME, organism-based. The gist of the method:
as §1

A short description of data set [12]: Half-life in dog plasma. It counts as ADME, organism-based, Canis lupus familiaris. The gist of the method:
as §1

Data set [13] can be described thus: Half-life in rat plasma. It counts as ADME, organism-based. Put shortly:
as §1

A short description of data set [14]: Half-life in rat liver homogenate. Type of data set: ADME, organism-based. The gist of the method: as §1
Data set [15] is described as follows: Half-life in dog liver homogenate. It counts as ADME, organism-based, Canis lupus familiaris. Put shortly:
as §1

Data set [16] can be described thus: Area under the plasma concentration was determined in fasted Beagle dogs after peroral administration of 100 mg/kg. Type of data set: ADME, organism-based, Canis lupus familiaris. Details: dose 100 mg/kg, route oral. Conditions: dog, po. The gist of the method:
(§2)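 Fasted beagle dogs dosed orally; plasma (0.2 mL) deproteinized with acetonitrile containing 1% methanesulfonic acid at 5 °C, centrifuged 10 min at 3000 rpm at 5 °C, analyzed by HPLC with n-propyl or iso-amyl 4-hydroxybenzoate as internal standard.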

Data set [17] in a line: Area under the plasma concentration was determined in fasted Beagle dogs after peroral administration of 20 mg/kg. The conditions noted are these: dog, po. Details: dose 20 mg/kg, route oral. Type of data set: ADME, organism-based, Canis lupus familiaris. Put shortly:
as §2

Chain of Plasminogen (Q01177 97-581 limits assumed): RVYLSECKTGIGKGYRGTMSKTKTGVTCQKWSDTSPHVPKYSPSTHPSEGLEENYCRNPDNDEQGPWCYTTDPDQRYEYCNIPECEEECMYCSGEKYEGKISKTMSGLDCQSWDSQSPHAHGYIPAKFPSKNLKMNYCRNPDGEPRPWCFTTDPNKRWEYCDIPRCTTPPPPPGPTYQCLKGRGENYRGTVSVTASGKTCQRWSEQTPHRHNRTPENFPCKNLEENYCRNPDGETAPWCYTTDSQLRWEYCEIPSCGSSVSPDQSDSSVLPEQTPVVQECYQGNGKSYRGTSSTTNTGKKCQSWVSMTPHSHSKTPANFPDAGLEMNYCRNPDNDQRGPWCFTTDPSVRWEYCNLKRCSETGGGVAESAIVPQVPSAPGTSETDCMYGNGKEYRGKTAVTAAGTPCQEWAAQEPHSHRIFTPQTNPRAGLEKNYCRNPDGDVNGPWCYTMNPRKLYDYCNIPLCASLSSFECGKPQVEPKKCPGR
Chain of Plasminogen (Q01177 582-812 limits assumed): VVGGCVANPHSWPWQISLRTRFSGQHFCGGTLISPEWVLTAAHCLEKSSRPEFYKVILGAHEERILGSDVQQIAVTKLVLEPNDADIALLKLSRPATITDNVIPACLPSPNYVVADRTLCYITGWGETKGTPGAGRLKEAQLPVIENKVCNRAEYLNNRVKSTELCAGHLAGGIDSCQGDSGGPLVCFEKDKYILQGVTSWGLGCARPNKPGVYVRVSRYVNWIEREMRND
Chain of Kallikrein-1 (P06870 whole entry): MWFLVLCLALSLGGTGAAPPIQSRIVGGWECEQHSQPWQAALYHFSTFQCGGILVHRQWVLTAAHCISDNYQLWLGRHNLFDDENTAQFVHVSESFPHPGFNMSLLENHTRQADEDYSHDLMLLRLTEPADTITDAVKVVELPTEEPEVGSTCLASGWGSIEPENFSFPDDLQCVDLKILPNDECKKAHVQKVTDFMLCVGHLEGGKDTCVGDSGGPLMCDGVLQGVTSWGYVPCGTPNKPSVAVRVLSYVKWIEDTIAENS
Chain of Plasma kallikrein (P03952 whole entry, looked up): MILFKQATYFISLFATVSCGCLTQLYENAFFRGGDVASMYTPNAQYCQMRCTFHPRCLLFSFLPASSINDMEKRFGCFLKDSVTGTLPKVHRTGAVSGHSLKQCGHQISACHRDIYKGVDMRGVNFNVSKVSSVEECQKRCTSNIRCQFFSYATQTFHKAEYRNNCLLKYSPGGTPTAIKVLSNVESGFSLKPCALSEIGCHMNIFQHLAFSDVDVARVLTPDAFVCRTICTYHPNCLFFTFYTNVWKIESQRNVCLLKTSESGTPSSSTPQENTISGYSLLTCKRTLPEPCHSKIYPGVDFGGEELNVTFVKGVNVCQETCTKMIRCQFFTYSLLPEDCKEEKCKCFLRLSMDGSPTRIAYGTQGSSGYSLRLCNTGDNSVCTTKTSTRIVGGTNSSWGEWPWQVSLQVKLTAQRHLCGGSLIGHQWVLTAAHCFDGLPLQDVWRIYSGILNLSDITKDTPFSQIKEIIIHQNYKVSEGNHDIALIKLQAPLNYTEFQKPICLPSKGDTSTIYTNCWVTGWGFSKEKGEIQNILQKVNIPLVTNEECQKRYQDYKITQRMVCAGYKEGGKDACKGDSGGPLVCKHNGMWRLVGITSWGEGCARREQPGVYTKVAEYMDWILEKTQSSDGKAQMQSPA
Chain of Serine protease 1 (P07477 whole entry): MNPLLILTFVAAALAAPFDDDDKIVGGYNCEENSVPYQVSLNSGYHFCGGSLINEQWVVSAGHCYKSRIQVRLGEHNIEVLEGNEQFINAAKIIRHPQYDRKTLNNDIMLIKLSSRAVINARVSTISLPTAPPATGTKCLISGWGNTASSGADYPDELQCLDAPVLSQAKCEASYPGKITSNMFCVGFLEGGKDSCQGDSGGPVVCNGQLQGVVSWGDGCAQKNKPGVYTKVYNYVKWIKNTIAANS

On to `N=C(N)Nc1ccc(C(=O)Oc2ccc(CC(=O)O)cc2)cc1`, for which the IC50 (in general, the concentration that inhibits the measured activity by half) in data set [1] was > 100 µM; in [2], 2.32 µM; in [3] it was 0.055 µM; in [4], > 100 µM; in data set [5], > 100 µM; in data set [6] it was > 100 µM. Moreover, the IC50 in data set [7] was > 100 µM; in data set [8], 12.5 µM; in data set [9] it was 108 µM.

On to `C=CCN(CC(=O)OCC)C(=O)/C(C)=C/c1ccc(C(=O)Oc2ccc(C(=N)N)cc2)cc1.CS(=O)(=O)O`, for which the half-life (usually the time needed for the level to fall by half in the phase considered) in data set [10] was > 60 min; in data set [11] it was 11 min; in data set [12], 25 min; in data set [13], < 1 min; in data set [14], < 1 min; in data set [15], < 1 min. The IC50 is > 100 µM in data set [1]; 0.19 µM in [2]; 0.0112 µM in [3]; > 100 µM in [4]; > 100 µM in data set [5]; > 100 µM in data set [6]. For the same molecule, the IC50 in [7] was found to be 15.7 µM; in [8], 0.873 µM; in [9] it was 3.66 µM.

Regarding `C=CCN(CC(=O)O)C(=O)/C(C)=C/c1ccc(C(=O)Oc2ccc(C(=N)N)cc2)cc1.CS(=O)(=O)O`, the half-life is > 60 min in [10]; > 60 min in data set [11]; 15 min in data set [12]; > 60 min in data set [13]; > 60 min in data set [14]; > 60 min in [15]. The IC50 in data set [1] was > 100 µM; in data set [2] it was 0.0965 µM; in data set [3], 0.00413 µM; in data set [4], > 100 µM; in data set [5] it was > 100 µM; in [6], > 100 µM. The IC50 was > 100 µM in data set [7], 1.83 µM in data set [8] and 35 µM in data set [9]. Moreover, the AUC (in general, the area under the concentration-time curve, a measure of exposure) was 27000 ng·h/mL in data set [16] and 5230 ng·h/mL in data set [17].

Consider `CN(C)C(=O)COC(=O)Cc1ccc(OC(=O)c2ccc(NC(=N)N)cc2)cc1.CS(=O)(=O)O` [CAMOSTAT MESILATE], for which the IC50 was > 100 µM in data set [1]; 1.48 µM in [2]; 0.0506 µM in data set [3]; > 100 µM in data set [4]; > 100 µM in [5]; > 100 µM in data set [6]. Moreover, the IC50 was 34.1 µM in [7] and 2.62 µM in data set [8]. Moreover, in [17], the AUC turned out to be 1820 ng·h/mL.
